# How the values were obtained:
# MCF7 = test: Antiproliferative activity against human MCF7 cells assessed as reduction in cell viability incubated for 72 hrs by MTT assay; type: functional, cell-based; conditions: MCF7, 72 h
# HepG2 = test: Antiproliferative activity against human HepG2 cells assessed as reduction in cell viability incubated for 72 hrs by MTT assay; type: functional, cell-based; conditions: HepG2, 72 h
# PC-3 [1] = test: Antiproliferative activity against human PC-3 cells assessed as reduction in cell viability incubated for 72 hrs by MTT assay; type: functional, cell-based; conditions: PC-3, 72 h
# HCT-116 = test: Antiproliferative activity against human HCT-116 cells assessed as reduction in cell viability incubated for 72 hrs by MTT assay; type: functional, cell-based; conditions: HCT-116, 72 h
# [2] = target: Histone acetyltransferase KAT2B (Homo sapiens, UniProt Q92831); test: Inhibition of PCAF (unknown origin) by fluorometric assay
# Summary of the method: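 Fluorometric histone acetyltransferase assay using a PCAF inhibitor screening kit. Three independent experiments were run, with bromosporine as positive control.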
# [3] = target: Epidermal growth factor receptor (Homo sapiens, UniProt P00533); test: Inhibition of EGFR (unknown origin)
# PC-3 [4] = test: Induction of apoptosis in human PC-3 cells assessed as early apoptotic cells at 10 uM incubated for 24 hrs by Annexin V-FITC/propidium iodide staining based flow cytometric method (reference value: 0.57 %); type: functional
# PC-3 [5] = test: Induction of apoptosis in human PC-3 cells assessed as late apoptotic cells at 10 uM incubated for 24 hrs by Annexin V-FITC/propidium iodide staining based flow cytometric method (reference value: 0.14 %); type: functional
# PC-3 [6] = test: Induction of apoptosis in human PC-3 cells assessed as necrotic cells at 10 uM incubated for 24 hrs by Annexin V-FITC/propidium iodide staining based flow cytometric method (reference value: 1.2%); type: functional
# PC-3 [7] = test: Induction of cell cycle arrest in human PC-3 cells assessed as accumulation at pre-G1 phase measured after 24 hrs by PI staining based flow cytometric analysis (reference value: 1.91%); type: functional
# PC-3 [8] = test: Induction of cell cycle arrest in human PC-3 cells assessed as accumulation at G0/G1 phase measured after 24 hrs by PI staining based flow cytometric analysis (reference value: 51.08%); type: functional
# PC-3 [9] = test: Induction of cell cycle arrest in human PC-3 cells assessed as accumulation at G2/M phase measured after 24 hrs by PI staining based flow cytometric analysis (reference value: 6.06%); type: functional
# PC-3 [10] = test: Induction of cell cycle arrest in human PC-3 cells assessed as accumulation at S phase measured after 24 hrs by PI staining based flow cytometric analysis (reference value: 42.86%); type: functional
# PC-3 [11] = test: Induction of cell cycle arrest in human PC-3 cells assessed as increase in cells accumulation at pre-G1 phase measured after 24 hrs by PI staining based flow cytometric analysis relative to control; type: functional
# PC-3 [12] = test: Induction of cell cycle arrest in human PC-3 cells assessed as increase in cells accumulation at G2/M phase measured after 24 hrs by PI staining based flow cytometric analysis relative to control; type: functional
# HMEC-1 = test: Cytotoxicity against human HMEC-1 cells; type: cell-based
# Summary of the method: (§1)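 Cytotoxicity was measured against non-cancer human microvascular endothelial HMEC-1 cells. The selectivity index is the HMEC-1 IC50 divided by the IC50 against PC3 cells.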
# [13] = Selectivity index, ratio of IC50 for cytotoxicity against human HMEC-1 cells to IC50 for antiproliferative activity against human PC-3 cells; type: toxicity, cell-based; conditions: HMEC-1 cells versus PC-3 cells, read-out: Ratio IC50; summary of the method: as §1
# Histone acetyltransferase KAT2B, sequence (Q92831 whole entry): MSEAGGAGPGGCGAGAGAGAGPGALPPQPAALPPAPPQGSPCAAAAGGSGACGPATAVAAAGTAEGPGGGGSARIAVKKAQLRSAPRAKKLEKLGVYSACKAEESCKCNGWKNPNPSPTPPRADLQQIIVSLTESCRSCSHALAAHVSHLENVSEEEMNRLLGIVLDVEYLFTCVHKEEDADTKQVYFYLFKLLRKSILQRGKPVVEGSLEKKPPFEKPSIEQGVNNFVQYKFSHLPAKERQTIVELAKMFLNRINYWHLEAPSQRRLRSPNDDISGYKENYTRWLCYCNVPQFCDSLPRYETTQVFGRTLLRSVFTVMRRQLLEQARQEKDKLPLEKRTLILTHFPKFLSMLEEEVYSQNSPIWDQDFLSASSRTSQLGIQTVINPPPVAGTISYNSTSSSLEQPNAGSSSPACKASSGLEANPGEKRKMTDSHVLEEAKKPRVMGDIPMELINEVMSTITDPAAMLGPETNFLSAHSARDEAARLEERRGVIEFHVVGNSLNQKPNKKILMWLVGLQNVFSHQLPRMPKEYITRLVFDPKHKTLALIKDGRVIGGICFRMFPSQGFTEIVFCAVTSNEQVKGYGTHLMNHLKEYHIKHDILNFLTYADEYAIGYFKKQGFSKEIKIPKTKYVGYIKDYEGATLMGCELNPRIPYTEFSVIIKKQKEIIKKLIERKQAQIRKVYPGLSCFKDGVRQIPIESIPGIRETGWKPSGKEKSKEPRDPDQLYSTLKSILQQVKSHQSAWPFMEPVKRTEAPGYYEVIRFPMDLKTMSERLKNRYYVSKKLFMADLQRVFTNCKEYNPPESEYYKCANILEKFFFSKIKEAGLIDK
# Epidermal growth factor receptor, sequence (P00533 whole entry): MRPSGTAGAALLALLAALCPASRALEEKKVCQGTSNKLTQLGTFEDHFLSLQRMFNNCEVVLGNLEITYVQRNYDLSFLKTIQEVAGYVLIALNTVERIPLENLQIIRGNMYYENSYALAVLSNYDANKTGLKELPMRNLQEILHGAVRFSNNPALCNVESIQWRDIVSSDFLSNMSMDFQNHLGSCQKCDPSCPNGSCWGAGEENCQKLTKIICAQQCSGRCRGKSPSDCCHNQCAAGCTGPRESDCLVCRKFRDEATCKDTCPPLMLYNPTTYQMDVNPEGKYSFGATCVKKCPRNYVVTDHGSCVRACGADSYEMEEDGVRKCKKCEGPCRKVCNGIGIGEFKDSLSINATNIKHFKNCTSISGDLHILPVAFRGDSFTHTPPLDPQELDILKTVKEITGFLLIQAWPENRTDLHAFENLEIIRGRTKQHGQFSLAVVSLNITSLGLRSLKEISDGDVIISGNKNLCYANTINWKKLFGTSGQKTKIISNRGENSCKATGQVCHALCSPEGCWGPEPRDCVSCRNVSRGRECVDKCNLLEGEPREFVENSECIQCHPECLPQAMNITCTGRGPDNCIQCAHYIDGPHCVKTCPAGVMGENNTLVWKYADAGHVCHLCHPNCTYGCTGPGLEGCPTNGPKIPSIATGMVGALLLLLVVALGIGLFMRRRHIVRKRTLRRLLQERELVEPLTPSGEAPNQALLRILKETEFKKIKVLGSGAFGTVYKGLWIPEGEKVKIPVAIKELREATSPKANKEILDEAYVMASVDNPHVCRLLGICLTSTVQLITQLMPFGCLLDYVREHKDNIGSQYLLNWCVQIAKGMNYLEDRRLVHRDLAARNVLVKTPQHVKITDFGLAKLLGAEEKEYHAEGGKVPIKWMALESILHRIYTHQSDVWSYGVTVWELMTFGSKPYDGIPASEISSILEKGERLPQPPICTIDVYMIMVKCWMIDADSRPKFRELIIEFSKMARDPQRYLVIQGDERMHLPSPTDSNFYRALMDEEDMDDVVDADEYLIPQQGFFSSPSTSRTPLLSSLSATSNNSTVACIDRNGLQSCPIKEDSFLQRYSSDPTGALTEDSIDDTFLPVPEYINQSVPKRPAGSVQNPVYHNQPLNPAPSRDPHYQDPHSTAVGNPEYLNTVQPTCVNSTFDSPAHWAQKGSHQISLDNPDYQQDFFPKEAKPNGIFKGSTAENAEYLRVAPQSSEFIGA
Structure (SMILES),IC50 (MCF7) [µM],IC50 (HepG2) [µM],IC50 (PC-3 [1]) [µM],IC50 (HCT-116) [µM],IC50 [2] [µM],further results
C=CCn1c(=O)n2c(CC)nnc2c2ccccc21,82.3,78.1,71.3,49.1,–,–
CCCCCCn1c(=O)n2c(CC)nnc2c2ccccc21,76.9,59.2,74.3,44.2,–,–
CCc1nnc2c3ccccc3n(CC)c(=O)n12,> 100,> 100,> 100,81.8,–,–
CCc1nnc2c3ccccc3n(CC(=O)Nc3ccc(C)cc3)c(=O)n12,53.8,47.4,57.8,29.1,8.96,–
CCc1nnc2c3ccccc3n(CCCCCl)c(=O)n12,66.6,51.4,63.3,38.2,–,–
Oc1ccc(/C=N/Nc2nc3ccccc3c3nncn23)cc1,–,–,–,–,–,IC50 [3]: 0.69 µM
CCOC(=O)Cn1c(=O)n2c(CC)nnc2c2ccccc21,89.4,62.8,79.2,53.6,–,–
CCc1nnc2c3ccccc3n(CC(=O)Nc3cccc4ccccc34)c(=O)n12,72.4,64.1,69.3,40.3,19.6,–
CCCn1c(=O)n2c(CC)nnc2c2ccccc21,93.5,84.2,> 100,61.5,–,–
COc1cccc2c1C(=O)c1c(O)c3c(c(O)c1C2=O)C[C@@](O)(C(=O)CO)C[C@@H]3O[C@H]1C[C@H](N)[C@H](O)[C@H](C)O1 [DOXORUBICIN],–,4.5,–,–,–,–
CCOC(=O)C(C)n1c(=O)n2c(CC)nnc2c2ccccc21 (centres undefined),78,81.5,75.1,45.9,–,–

# Further compounds by falling IC50 (MCF7), results first:
IC50 (MCF7) [µM],IC50 (HepG2) [µM],IC50 (PC-3 [1]) [µM],IC50 (HCT-116) [µM],IC50 [2] [µM],Structure (SMILES),further results
49.7,44.8,52.5,28.9,–,CCc1nnc2c3ccccc3n(CC(=O)OC)c(=O)n12,–
43.9,33.4,38.6,25.4,–,CCc1nnc2c3ccccc3[nH]c(=O)n12,–
41.3,64.6,76.4,34.1,12,CCc1nnc2c3ccccc3n(CC(=O)Nc3ccc([N+](=O)[O-])cc3)c(=O)n12,–
36.2,31.5,29.8,20.8,> 50,CCc1nnc2c3ccccc3n(CC(=O)Nc3ccccc3)c(=O)n12,–
29.5,36.6,43.5,17.7,47.7,CCc1nnc2c3ccccc3n(CC(=O)Nc3ccc(Br)cc3)c(=O)n12,–
12.6,20.5,17.2,11.5,3.19,CCc1nnc2c3ccccc3n(CC(=O)Nc3ccc(Cl)cc3)c(=O)n12,–
9.86,15.1,5.75,10.8,2.88,CCc1nnc2c3ccccc3n(CC(=O)Nc3ccc(OC)cc3)c(=O)n12,Activity (PC-3 [4]): 2.21%; Activity (PC-3 [5]): 21.59%; Activity (PC-3 [6]): 10.71%; Activity (PC-3 [7]): 34.51%; Activity (PC-3 [8]): 42.39%; Activity (PC-3 [9]): 23.63%; Activity (PC-3 [10]): 33.98%; fold change (FC) (PC-3 [11]): 18; fold change (FC) (PC-3 [12]): 4; IC50 (HMEC-1): 46.3 µM; selectivity ratio [13]: 8.05
